ChEMBL document CHEMBL3124806, “Imidazopyridine-fused [1,3]-diazepinones: synthesis and antiproliferative activity” (Eur J Med Chem, 2014)

How the values were obtained:
Type in all cases: functional
[1] = Cytotoxicity against human UACC257 cells assessed as cell growth at 10 uM after 48 hrs by SRB assay relative to untreated control; settings: UACC-257, 48 h, read-out: Activity
Outline: (§1)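 NCI-60 single-dose screen. Compounds were added to the cultures at 10 μM and incubated for 48 h. The end point was sulforhodamine B protein staining read spectrophotometrically. Growth is reported as percent of untreated control cells.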

OVCAR-3 = test: Cytotoxicity against human OVCAR3 cells assessed as cell growth at 10 uM after 48 hrs by SRB assay relative to untreated control; settings: OVCAR-3, 48 h, read-out: Activity
Outline: (§2)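 NCI-60 one-dose screen: each agent added at 10 µM, cultures incubated 48 h. Endpoint by sulforhodamine B protein-binding dye read spectrophotometrically; growth expressed as percent of untreated control cells.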

MOLT-4 = test: Cytotoxicity against human MOLT4 cells assessed as cell growth at 10 uM after 48 hrs by SRB assay relative to untreated control; settings: MOLT-4, 48 h, read-out: Activity; outline: as §2
NCI-H226 = test: Cytotoxicity against human NCI-H226 cells assessed as cell growth at 10 uM after 48 hrs by SRB assay relative to untreated control; settings: NCI-H226, 48 h, read-out: Activity; outline: as §2
NCI-H322M = test: Cytotoxicity against human NCI-H322M cells assessed as cell growth at 10 uM after 48 hrs by SRB assay relative to untreated control; settings: read-out: Activity; outline: as §2
HT-29 = test: Cytotoxicity against human HT-29 cells assessed as cell growth at 10 uM after 48 hrs by SRB assay relative to untreated control; settings: HT-29, 48 h, read-out: Activity
Outline: (§3)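 NCI-60 panel screen at a single concentration of 10 μM with 48 h incubation. Cell density measured by sulforhodamine B protein-binding dye and read spectrophotometrically. Growth expressed as percent of untreated control cells.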

SNB-19 = test: Cytotoxicity against human SNB19 cells assessed as cell growth at 10 uM after 48 hrs by SRB assay relative to untreated control; settings: SNB-19, 48 h, read-out: Activity; outline: as §1
SF-268 = test: Cytotoxicity against human SF268 cells assessed as cell growth at 10 uM after 48 hrs by SRB assay relative to untreated control; settings: SF-268, 48 h, read-out: Activity; outline: as §2
SF-295 = test: Cytotoxicity against human SF295 cells assessed as cell growth at 10 uM after 48 hrs by SRB assay relative to untreated control; settings: SF-295, 48 h, read-out: Activity; outline: as §2
T47D = test: Cytotoxicity against human T47D cells assessed as cell growth at 10 uM after 48 hrs by SRB assay relative to untreated control; settings: read-out: Activity; outline: as §1
TK-10 = test: Cytotoxicity against human TK10 cells assessed as cell growth at 10 uM after 48 hrs by SRB assay relative to untreated control; settings: TK-10, 48 h, read-out: Activity; outline: as §1
SW-620 = test: Cytotoxicity against human SW620 cells assessed as cell growth at 10 uM after 48 hrs by SRB assay relative to untreated control; settings: SW-620, 48 h, read-out: Activity; outline: as §1
ACHN = test: Cytotoxicity against human ACHN cells assessed as cell growth at 10 uM after 48 hrs by SRB assay relative to untreated control; settings: read-out: Activity; outline: as §3
[2] = Cytotoxicity against human UO31 cells assessed as cell growth at 10 uM after 48 hrs by SRB assay relative to untreated control; settings: UO-31, 48 h, read-out: Activity; outline: as §1
MCF7 = test: Cytotoxicity against human MCF7 cells assessed as cell growth at 10 uM after 48 hrs by SRB assay relative to untreated control; settings: MCF7, 48 h, read-out: Activity; outline: as §3
RPMI-8226 = test: Cytotoxicity against human RPMI8226 cells assessed as cell growth at 10 uM after 48 hrs by SRB assay relative to untreated control; settings: RPMI-8226, 48 h, read-out: Activity; outline: as §2
OVCAR-8 = test: Cytotoxicity against human OVCAR8 cells assessed as cell growth at 10 uM after 48 hrs by SRB assay relative to untreated control; settings: OVCAR-8, 48 h, read-out: Activity; outline: as §2
HCT-15 = test: Cytotoxicity against human HCT15 cells assessed as cell growth at 10 uM after 48 hrs by SRB assay relative to untreated control; settings: HCT-15, 48 h, read-out: Activity; outline: as §3
M14 = test: Cytotoxicity against human M14 cells assessed as cell growth at 10 uM after 48 hrs by SRB assay relative to untreated control; settings: M14, 48 h, read-out: Activity; outline: as §3
IGROV-1 = test: Cytotoxicity against human IGROV1 cells assessed as cell growth at 10 uM after 48 hrs by SRB assay relative to untreated control; settings: IGROV-1, 48 h, read-out: Activity; outline: as §3
K562 = test: Cytotoxicity against human K562 cells assessed as cell growth at 10 uM after 48 hrs by SRB assay relative to untreated control; settings: K562, 48 h, read-out: Activity; outline: as §3
MDA-MB-435 = test: Cytotoxicity against human MDA-MB-435 cells assessed as cell growth at 10 uM after 48 hrs by SRB assay relative to untreated control; settings: MDA-MB-435, 48 h, read-out: Activity; outline: as §2
786-0 = test: Cytotoxicity against human […] cells assessed as cell growth at 10 uM after 48 hrs by SRB assay relative to untreated control; settings: 786-0, 48 h, read-out: Activity; outline: as §3
Malme-3M = test: Cytotoxicity against human MALME-3M cells assessed as cell growth at 10 uM after 48 hrs by SRB assay relative to untreated control; settings: read-out: Activity; outline: as §3
BT-549 = test: Cytotoxicity against human BT549 cells assessed as cell growth at 10 uM after 48 hrs by SRB assay relative to untreated control; settings: BT-549, 48 h, read-out: Activity; outline: as §3
CAKI-1 = test: Cytotoxicity against human Caki1 cells assessed as cell growth at 10 uM after 48 hrs by SRB assay relative to untreated control; settings: CAKI-1, 48 h, read-out: Activity; outline: as §3
HOP-92 = test: Cytotoxicity against human HOP92 cells assessed as cell growth at 10 uM after 48 hrs by SRB assay relative to untreated control; settings: HOP-92, 48 h, read-out: Activity; outline: as §3
SK-OV-3 = test: Cytotoxicity against human SKOV3 cells assessed as cell growth at 10 uM after 48 hrs by SRB assay relative to untreated control; settings: SK-OV-3, 48 h, read-out: Activity; outline: as §1
LOX IMVI = test: Cytotoxicity against human LOXIMVI cells assessed as cell growth at 10 uM after 48 hrs by SRB assay relative to untreated control; settings: read-out: Activity; outline: as §3
U-251 = test: Cytotoxicity against human U251 cells assessed as cell growth at 10 uM after 48 hrs by SRB assay relative to untreated control; settings: U-251, 48 h, read-out: Activity; outline: as §1
SF-539 = test: Cytotoxicity against human SF539 cells assessed as cell growth at 10 uM after 48 hrs by SRB assay relative to untreated control; settings: SF-539, 48 h, read-out: Activity; outline: as §2
CCRF-CEM = test: Cytotoxicity against human CCRF-CEM cells assessed as cell growth at 10 uM after 48 hrs by SRB assay relative to untreated control; settings: read-out: Activity; outline: as §3

Structure (SMILES)	growth at 10 µM [1]	growth at 10 µM (OVCAR-3)	growth at 10 µM (MOLT-4)	growth at 10 µM (NCI-H226)	growth at 10 µM (NCI-H322M)	growth at 10 µM (HT-29)	growth at 10 µM (SNB-19)	growth at 10 µM (SF-268)	growth at 10 µM (SF-295)	growth at 10 µM (T47D)	growth at 10 µM (TK-10)	growth at 10 µM (SW-620)	growth at 10 µM (ACHN)	growth at 10 µM [2]	growth at 10 µM (MCF7)	growth at 10 µM (RPMI-8226)	growth at 10 µM (HCT-15)	growth at 10 µM (M14)	growth at 10 µM (IGROV-1)	growth at 10 µM (MDA-MB-435)	further results
O=C1Nc2nc3ccccn3c2C(=O)[C@H](Cc2ccccc2)N1	89.8%	101%	110%	104%	103%	106%	103%	101%	105%	103%	99.8%	101%	97%	90.2%	95.7%	105%	94.6%	93%	109%	96.4%	growth at 10 µM (OVCAR-8): 95.8%; growth at 10 µM (K562): 106%; growth at 10 µM (786-0): 99.2%; growth at 10 µM (Malme-3M): 93.2%; growth at 10 µM (BT-549): 96.9%; growth at 10 µM (CAKI-1): 96.2%; growth at 10 µM (HOP-92): 86.5%; growth at 10 µM (SK-OV-3): 112%; growth at 10 µM (LOX IMVI): 93.5%; growth at 10 µM (U-251): 93.2%; growth at 10 µM (SF-539): 95.9%; growth at 10 µM (CCRF-CEM): 113%
C[C@@H]1NC(c2ccc(N(C)C)cc2)=Nc2nc3ccccn3c2C1=O	97.6%	101%	84.2%	77.5%	69.2%	101%	95.2%	103%	92.1%	80.7%	86%	85.3%	85.3%	53.7%	66%	84.9%	94.7%	101%	84.8%	94.5%	growth at 10 µM (OVCAR-8): 88.2%; growth at 10 µM (K562): 82.2%; growth at 10 µM (786-0): 102%; growth at 10 µM (Malme-3M): 100%; growth at 10 µM (BT-549): 88.1%; growth at 10 µM (CAKI-1): 89.7%; growth at 10 µM (HOP-92): 33%; growth at 10 µM (SK-OV-3): 91%; growth at 10 µM (LOX IMVI): 87%; growth at 10 µM (U-251): 94.8%; growth at 10 µM (SF-539): 92.7%; growth at 10 µM (CCRF-CEM): 88.7%
C[C@@H]1NC(c2ccccc2)=Nc2nc3ccccn3c2C1=O	121%	103%	98.2%	88%	102%	113%	106%	103%	89%	92.8%	135%	93.5%	97.5%	82.5%	67.2%	85.7%	104%	99.8%	88.2%	91.6%	growth at 10 µM (K562): 108%; growth at 10 µM (786-0): 103%; growth at 10 µM (Malme-3M): 99.5%; growth at 10 µM (BT-549): 93.2%; growth at 10 µM (CAKI-1): 81.8%; growth at 10 µM (HOP-92): 75.5%; growth at 10 µM (SK-OV-3): 101%; growth at 10 µM (LOX IMVI): 84.2%; growth at 10 µM (U-251): 102%; growth at 10 µM (SF-539): 108%; growth at 10 µM (CCRF-CEM): 104%
O=C1c2c(nc3ccccn23)NC(=O)N2CCC[C@@H]12	91%	108%	120%	100%	106%	106%	104%	100%	100%	92.8%	99.6%	106%	101%	95.1%	99.9%	103%	99.9%	94.8%	109%	94.9%	growth at 10 µM (OVCAR-8): 94.2%; growth at 10 µM (786-0): 98.6%; growth at 10 µM (Malme-3M): 93.1%; growth at 10 µM (BT-549): 82.8%; growth at 10 µM (CAKI-1): 97.9%; growth at 10 µM (HOP-92): 86.2%; growth at 10 µM (SK-OV-3): 99.7%; growth at 10 µM (LOX IMVI): 92.8%; growth at 10 µM (U-251): 95.8%; growth at 10 µM (SF-539): 91.7%; growth at 10 µM (CCRF-CEM): 102%
